Measured values taken from the EternaBench riboswitch data.

Tested on: MS2 coat protein
Experiment: apparent Kd, MS2 coat protein; higher = weaker binding; RNA-MaP array; FMN 200 µM where present
Procedure, shortened: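 Each design was made on Illumina sequencing-chip clusters by stalled E. coli RNA polymerase and titrated with SNAP-549-labelled MS2 coat protein from 0.7 or 1.5 nM, doubling to 3 µM, in the absence and then the presence of constant ligand. The buffer was 100 mM Tris-HCl pH 7.5, 80 mM KCl, 4 mM MgCl2, BSA, DTT, yeast tRNA and Tween-20. The apparent Kd is the median of filtered per-cluster fits of binding curves, with green signal normalised to red-channel RNA signal and control-cluster median Fmax.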

[1] = designed as: ON switch for flavin mononucleotide, no ligand
[2] = ligand present: flavin mononucleotide, designed as: ON switch for flavin mononucleotide
[3] = designed as: OFF switch for flavin mononucleotide, no ligand
[4] = ligand present: flavin mononucleotide, designed as: OFF switch for flavin mononucleotide

Sequence	apparent Kd [1]	apparent Kd [2]	apparent Kd [3]	apparent Kd [4]
AUUAGACAUGAGGAUCACCCAUGUAGGCAGUCAUGAGGAUAUGGACAAGGUGCUCAAGGUCCAGAAGGCAUACGCC	29.3 nM	18.5 nM		
GUAGCUAUCGGAGGAUAUUCAUACCGGAAACGGACAUGAGGAUCACCCAUGUGGAGAAAGCCUUAGGAGAAGGCCGAUAGCUAC	33 nM	8.9 nM		
CACAAGAAAGUCGAACCGCUAUCUAGAAGGACAACAUGACAACAUGAGGAUCACCCAUGUCAUAUGUAGGAUAUGGAUGGUGGG			8.94 nM	9.14 nM
GCCAUCGUAUGAGGAUAUGGCACCGAACCGGUGCCAGAAGGCAUGUCAAUAGACAUGAGGAUCACCCAUGUGUUAUCGAUGGCA	147 nM	13.1 nM		
CUCAUGUGAGGAUAUUCGGGCGGGCUCGUUUGGGUUUGUUUGGAGAAGGUACAUGAGGAUCACCCAUGUGCUGG			218 nM	77.8 nM
CGGUUAUAUCGAGGAUAUAAGUCUAGGACAUGAGGAUCACCCAUGUAUGUCUUAGAAGGCGAUAUAACCAGCCUGUUACAGGCA	29.3 nM	6.32 nM		
AAGAAACACGUGGAGUUAUUCGGGUAGGAUAUCUACGACCUGAUCGACAUGAGGAUCACCCAUGUAGAGAAGGGCCCAUCUCCU			6.65 nM	8.87 nM
UGGCUACAUGAGGAUCACCCAUGUCAGGAUAUGCCGUUAAAUUAACAUCAACAUACGGGUAGAAGGGACUGCGU			28.8 nM	29.5 nM
UUUACAUUACGAGGAUAUCAAUUAUUUCAUGUAUGAGAAGGCGUUAUUUUUACUACCUUACAUGAGGAUCACCCAUGUUUCAUU	62.8 nM	27.8 nM		
GCUAGUAUUGCAGGAUAUUGUAAUUUAUUAUUUCAAGAAGGGCAUUACAUGAGGAUCACCCAUGUCAUCCUAUGGUUUACUAGC			9.2 nM	19.9 nM
CCGGAAAUGAAGGAUAUAGGAGUCGAUAGACUCCUAGAAGGUCAUACAUGAGGAUCACCCAUGUGUCCUACCGG			15.8 nM	34.9 nM
AAACCUUCUGAGGAUAUCUGAGGCCCUGCGCUUAGAGAAGGUAGUACAUGAGGAUCACCCAUGUCCGCGCUGGG			16.3 nM	17.9 nM
AAUAUGUUGCAGAAGGUUAUAUUUAUUUAGUACCUCAUGACAUGAGGAUCACCCAUGUUAAUGUUGAAGGAUAUGCAAUAUAUU			14.1 nM	13.6 nM
GACUGCUGAGGAUAUACAUGAGGAUCACCCAUGUGCUUCAGCUACGAAAGUAGCAUUGGUAGAAGGUAGUAGUC			12.4 nM	22.4 nM
GGUAUGUGAGGAUAUGGGAUUGUAGACAUGAGGAUCACCCAUGUCAUGUCCGAUCAUUGCCCAGAAGGUAUCCGCU			25.6 nM	27.1 nM
GUAAAACAAACUAACAUGAGGAUCACCCAUGUGAGGAGGCUCAGAAGGGCGUGGAAAAUUUCCUCGCAGGAUAUGAACCUCAUU	70.8 nM	9.66 nM		
UUUUUGUGAGGAUAUCAGUAGUAGAACAAUAGUACUACUACUGAGAAGGCACAUGAGGAUCACCCAUGUUCUUC			29 nM	133 nM
GGUACUCAAAGAGUACCAAUACGAACAUGAGGAUCACCCAUGUAGGAUAUGCUAUCGAAACGAUAGCAGAAGGACAUGUGCCUU			26.4 nM	218 nM
CUAUCAAGCAAGGAUAUGCAAAUAAUUAUUUAUGCAGAAGGUGCAACAUGAGGAUCACCCAUGUUUCUGGGUUU			57.4 nM	89.6 nM
CAAAGACAAGCAGGAUAUCACAUGAGGAUCACCCAUGUCGGGAUCACCUGAGAGUGUUUAUUAAGUGAGAAGGGCUAGAUCACC			17.6 nM	31.2 nM
ACCUCACAUGAGGAUCACCCAUGUCAGGAUAUACAAACCGUGUAAAGACACGGUCGUAGUAGAAGGGACUAUGG			68 nM	18.7 nM
UUUGUCAUCGAGAAGGCCUCAACAUGAGGAUCACCCAUGUUGUAAUAUGGGAGGAUAUCGAUGAUACAGCUACGUUUCGUAAAA	20 nM	5.58 nM		
AUCAGUACGUGAGGAUAUGCGUUACUGCGAAAGCAGUACGGUAAGAUCACAUGAGGAUCACCCAUGUAGAAGGCACGAACUGAU			18.9 nM	37.5 nM
ACGGAACAUGAGGAUCACCCAUGUAUCUGAGAUAAGGUCUCGCAGGAUAUUCAGAGAAGCCUAUCGGAGAAGGGUGACACCAAA	38.4 nM	15.5 nM		
CCCUGAUUGAGAGGUAGGAGUGGUAGAAGGCGACCGGUGCCAGAUGACAUGAGGAUCACCCAUGUCGAGGAUAUACCACAGAAU			6.7 nM	12.2 nM
GUGGUCAGACAUGAGGAUCACCCAUGUGGAAUAAAUAACGGACAGGAUAUGCAAUAUAGGAUAUAGUAGAAGGGUUGAUUGGUG	56.5 nM	60.6 nM		
